As a reminder, the IC50 is the concentration that inhibits the measured activity by half. For orientation: Ki means a measure of affinity in units of concentration, obtained from inhibition or displacement.

This passage reports IC50 and Ki results from ChEMBL document CHEMBL5107952, “Synthesis of low-molecular weight fucoidan derivatives and their binding abilities to SARS-CoV-2 spike proteins” (RSC Med Chem, 2021).

Holding throughout (assay type): cell-based, Severe acute respiratory syndrome coronavirus 2
Assay [1] can be described thus: Competitive inhibition of biotinylated heparin binding to His-tagged SARS-COV-2 B.1.351 variant recombinant spike glycoprotein D80A/D215G/K417N/E484K/N501Y/D614G/A701V mutant expressed in Expi293F cells incubated for 120 sec by biolayer interferometry streptavidin sensor based assay. The procedure, abridged: (§1)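 Same heparin-competition BLI format with variant S proteins (B.1.1.7, B.1.351, P.1). Biotinylated heparin sat on streptavidin sensors, and S protein (1 μM) was in TBS (20 mM Tris, pH 7.4, 0.02% BSA). Bound (%) was read from the BLI signal. IC50 was fitted and converted to Ki via Cheng–Prusoff.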
On the technique in general: BLI is a label-free optical method that tracks binding on a fibre tip over time.

Assay [2] in a line: Competitive inhibition of biotinylated heparin binding to His-tagged SARS-COV-2 B.1.1.7 variant recombinant spike glycoprotein del69-70/del144/N501Y/A570D/D614G/P681H/T716I/S982A/D1118H mutant expressed in Expi293F cells assessed as inhibition constant incubated for 120 sec by biolayer interferometry streptavidin sensor based assay. The procedure, abridged: as §1
Assay [3] in a line: Competitive inhibition of biotinylated heparin binding to His-tagged SARS-COV-2 B.1.1.7 variant recombinant spike glycoprotein del69-70/del144/N501Y/A570D/D614G/P681H/T716I/S982A/D1118H mutant expressed in Expi293F cells incubated for 120 sec by biolayer interferometry streptavidin sensor based assay. The procedure, abridged:
as §1

The nature of assay [4]: Competitive inhibition of biotinylated heparin binding to His-tagged SARS-COV-2 B.1.351 variant recombinant spike glycoprotein D80A/D215G/K417N/E484K/N501Y/D614G/A701V mutant expressed in Expi293F cells assessed as inhibition constant incubated for 120 sec by biolayer interferometry streptavidin sensor based assay. An outline of the steps:
as §1

Assay [5] can be described thus: Competitive inhibition of biotinylated heparin binding to His-tagged SARS-COV-2 P.1 variant recombinant spike glycoprotein L18F/T20N/P26S/D138Y/R190S/K417T/E484K/N501Y/H655Y/T1027I mutant expressed in Expi293F cells incubated for 300 sec by biolayer interferometry streptavidin sensor based assay. An outline of the steps:
as §1

Assay [6] is described as follows: Competitive inhibition of biotinylated heparin binding to His-tagged SARS-COV-2 P.1 variant recombinant spike glycoprotein L18F/T20N/P26S/D138Y/R190S/K417T/E484K/N501Y/H655Y/T1027I mutant expressed in Expi293F cells assessed as inhibition constant incubated for 300 sec by biolayer interferometry streptavidin sensor based assay. The procedure, abridged: as §1

For `CCCCCCCCO[C@H]1O[C@@H](C)[C@@H](O[C@@H]2O[C@@H](C)[C@@H](O[C@@H]3O[C@@H](C)[C@@H](O[C@@H]4O[C@@H](C)[C@@H](OS(=O)(=O)O)[C@@H](OS(=O)(=O)O)[C@@H]4OS(=O)(=O)O)[C@@H](OS(=O)(=O)O)[C@@H]3OS(=O)(=O)O)[C@@H](OS(=O)(=O)O)[C@@H]2OS(=O)(=O)O)[C@@H](OS(=O)(=O)O)[C@@H]1OS(=O)(=O)O`, the values for the 50% inhibitory concentration (IC50) in assay [1], in assay [3] and in assay [5] were 85.9 µM, 35 µM and 65.6 µM, respectively. Also, the Ki is 10.1 µM in assay [2], 6.67 µM in assay [4] and 6.98 µM in assay [6].
